The source made the active and inactive calls.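 How the source made its calls, unless noted: active means fluorescence slope higher than the sample average by over 3 SD (cut at about -0.22 in these data, passing the limit was not always enough); inactive means the rest.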
Legend:
[1] = inhibitors of TNFa-induced NFkB p65 translocation, primary screen, imaging, HUVEC, MLSMR starter and 10KST1 sets (AID 438;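 active means inhibition above 20% together with a positive visual image hit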;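 further: compound added about 3h40 before a 20 min TNFalpha stimulation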;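 on inhibition: signal is the nuclear over cytoplasmic p65 intensity ratio per well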); conditions: HUVEC TNFa-induced p65 nuclear translocation; cell count: measured here: nuclei count (cytotoxicity indicator), at 2.08 µM; inhibition: at 2 µM, stronger effect = higher value, 0% TNFa-plus-vehicle, 100% no-TNFa wells
[2] = endothelial E-selectin expression blockers – imaging, HUVEC, immunofluorescence, MLSMR starter and 10KST1 sets, primary screen (AID 487;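 active means visually confirmed hit in the image check and inhibition above 20%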;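 on inhibition: signal is fraction of cell area covered by stained E-selectin grains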;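 on nuclei count: 100% = median nuclei count of all wells on the same plate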); conditions: HUVEC TNFalpha-induced E-selectin immunofluorescence imaging, at 2 µM; inhibition: stronger effect = higher value; nuclei count: measured here: cell number, toxicity
[3] = Primary imaging screen for DUSP6 inhibitors that restore phospho-Erk in transfected HeLa cells, chemical complementation (AID 609;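 active means compounds giving at least 50% inhibition in the cell-based MKP-3 phosphatase rescue imaging test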;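 on inhibition: phospho-Erk level distribution per well compared with pooled transfected vehicle control wells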); conditions: HeLa MKP-3 transfected, phospho-Erk imaging KS statistic, at 10 µM, cells stimulated with TPA for 15 min
[4] = target: Dual specificity protein phosphatase 6 (Homo sapiens) (UniProt Q16828); assay: as above; conditions: HeLa MKP-3 transfected, phospho-Erk imaging KS statistic; at 10 µM; stronger effect = higher value; cells stimulated with TPA for 15 min
[5] = target: Voltage-gated potassium channel subunit beta-2 (Rattus norvegicus) (UniProt P62483); assay: inhibitors of rat Kvbeta2 reductase activity – biochemical, NADPH fluorescence, primary screen (AID 622); conditions: recombinant KvBeta, 4-cyanobenzaldehyde reduction, at 10 µM, stronger effect = higher value;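 further: slope of raw intensity against log time taken from 70 to 1610 s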
[6] = target: Voltage-gated potassium channel subunit beta-2 (Rattus norvegicus) (UniProt P62483); assay: enhancers of rat Kvbeta2 NADPH turnover – biochemical, NADPH fluorescence, primary screen (AID 623;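 active means NADPH fluorescence slope more negative than the mean of all samples by about 3 SD, 99.7% confidence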;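 further: fluorescence intensity change per second fitted from 20 to 320 s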); conditions: Recombinant KvBeta, NADPH fluorescence decrease slope, 10 min; at 10 µM; stronger effect = lower value
[7] = target: Alpha-2C adrenergic receptor (Homo sapiens) (UniProt P18825); assay: compounds altering alpha2C-coupled GIRK flux – cell-based, HEK293 alpha2C/GIRK1/2, thallium flux, primary screen (AID 624;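 active means fluorescence slope after compound addition differing from the mean of all screened samples at 99.7% confidence, in either direction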;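 further: slope of fluorescence ratio to pre-addition baseline per second over 15 to 24 s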); conditions: thallium flux BTC fluorescence, at 10 µM, actives lie on both sides
[8] = inhibitors of larval lipid processing in zebrafish, primary screen, whole organism, PED6 fluorescence, gall bladder and intestine (AID 686;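 active means a full or partial loss of lipid-probe fluorescence in the fish gall bladder, intestine or both, judged by eye; inactive means no fluorescence loss, or compound toxic to the fish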;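 further: larvae 5 to 7 days old with five fish per well; signal comes from phospholipase A2 cleavage of quenched PED6 carried via bile; overnight exposure to compound and PED6 before scoring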); conditions: Zebrafish larvae PED6 lipid processing, fluorescence scoring; screened at 20 µM (by protocol)
Summary of the method: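 Doses: 20 µM single dose. Test system: live zebrafish larvae aged 5-7 days, whole organism. Quantity: five larvae per well. Measured by: By-eye fluorescence microscopy. Reagent: ingested quenched lipid PED6 at 100 nM. Read-out: visual per-well fluorescence inhibition score. Times: overnight exposure of larvae to compound plus PED6.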

[9] = loss of swimming-algae plug formation – whole organism, Chlamydomonas reinhardtii, WT vs cilia-less mutant, absorbance, 96-well, primary screen (AID 463189;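 active means inhibition at or above 50% relative to wild type and mutant plate controls; inactive means inhibition below 50%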;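 further: 0% = wild type cc124 cells in DMSO and 100% = ciliumless bld1 mutant cells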); conditions: Chlamydomonas reinhardtii gravitaxis, OD600 absorbance, 2 days; at 10 µM; stronger effect = higher value
[10] = measured here: cell density z-score
[11] = measured here: nuclear c-Myc green intensity z-score
[12] = measured here: nuclear pErk red intensity z-score, stronger effect = higher value

Sequence of Alpha-2C adrenergic receptor (Homo sapiens) (P18825 whole entry, looked up): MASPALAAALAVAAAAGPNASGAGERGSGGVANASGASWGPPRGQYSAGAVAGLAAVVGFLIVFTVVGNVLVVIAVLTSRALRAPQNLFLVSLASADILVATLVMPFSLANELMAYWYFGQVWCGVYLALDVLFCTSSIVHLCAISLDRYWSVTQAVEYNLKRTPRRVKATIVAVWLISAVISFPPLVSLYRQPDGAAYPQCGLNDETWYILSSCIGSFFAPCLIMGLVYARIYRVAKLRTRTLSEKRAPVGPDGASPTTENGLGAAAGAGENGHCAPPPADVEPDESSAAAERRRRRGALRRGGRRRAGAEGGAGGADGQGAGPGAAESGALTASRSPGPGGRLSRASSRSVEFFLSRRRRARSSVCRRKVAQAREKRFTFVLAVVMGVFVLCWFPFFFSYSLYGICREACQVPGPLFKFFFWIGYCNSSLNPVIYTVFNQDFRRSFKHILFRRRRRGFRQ
Sequence of Dual specificity protein phosphatase 6 (Homo sapiens) (Q16828 whole entry, looked up): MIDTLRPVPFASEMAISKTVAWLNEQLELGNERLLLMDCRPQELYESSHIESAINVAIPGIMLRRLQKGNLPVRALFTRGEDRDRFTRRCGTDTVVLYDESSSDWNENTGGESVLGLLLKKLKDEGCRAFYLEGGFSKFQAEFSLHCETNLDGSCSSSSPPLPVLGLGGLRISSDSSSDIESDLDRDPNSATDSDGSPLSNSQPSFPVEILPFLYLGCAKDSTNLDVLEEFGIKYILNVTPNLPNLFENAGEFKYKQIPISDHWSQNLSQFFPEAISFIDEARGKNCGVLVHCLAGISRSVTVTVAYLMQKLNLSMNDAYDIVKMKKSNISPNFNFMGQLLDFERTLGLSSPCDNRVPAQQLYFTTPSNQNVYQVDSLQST
Sequence of Voltage-gated potassium channel subunit beta-2 (Rattus norvegicus) (P62483 whole entry, looked up): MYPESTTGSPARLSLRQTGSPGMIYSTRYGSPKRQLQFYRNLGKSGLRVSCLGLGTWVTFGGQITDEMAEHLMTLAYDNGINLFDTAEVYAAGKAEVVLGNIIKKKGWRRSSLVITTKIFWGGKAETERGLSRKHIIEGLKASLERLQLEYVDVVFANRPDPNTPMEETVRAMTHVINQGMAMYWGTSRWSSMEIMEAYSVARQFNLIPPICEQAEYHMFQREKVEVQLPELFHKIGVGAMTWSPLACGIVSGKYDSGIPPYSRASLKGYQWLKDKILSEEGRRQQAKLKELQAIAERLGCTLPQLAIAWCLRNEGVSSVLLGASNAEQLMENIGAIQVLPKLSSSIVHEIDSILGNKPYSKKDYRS

| Compound | cell count [1] | inhibition [1] | inhibition [2] | nuclei count [2] [%] | z-score [3, 10] | z-score [3, 11] | z-score [3, 12] | inhibition [4] | fluorescence slope [5] | NADPH fluorescence slope [6] | slope [7] | outcome [8] | inhibition [9] |
| --- | --- | --- | --- | --- | --- | --- | --- | --- | --- | --- | --- | --- | --- |
| Cc1nc(N2CCOCC2)c(C#N)c2c1COC(C)(C)C2 | 582 | -0.2% (inactive) | -43.9% (inactive) | 99.8 | -1.02 | 1 | -1.11 | 3.66% (inactive) | -0.521 (inactive) | -4.3e-05 (inactive) | 0.00501 (inactive) | inactive | -6.08% (inactive) |
| CN1CCc2nc(SCC(=O)Nc3ccc(Cl)cc3)c(C#N)cc2C1 | 378 | -14.3% (inactive) | -155% (inactive) | 162 | 1.95 | -0.641 | -1.16 | 12.3% (inactive) | -0.422 (inactive) | -0.000135 (inactive) | 0.0059 (inactive) | inactive | 0.323% (inactive) |
| CCn1cc(C(=O)NCCc2ccccc2)c(=O)c2cc(F)c(N3CCN(C)CC3)cc21 | 483 | -8.4% (inactive) | -187% (inactive) | 186 | -0.562 | 1.62 | 1.38 | -8.95% (inactive) | -0.321 (inactive) | -1.5e-05 (inactive) | 0.00526 (inactive) | inactive | 23.3% (inactive) |
| c1ccc(C2=Nn3c(nnc3-c3ccccn3)SC2)cc1 | 589 | -10.9% (inactive) | -79.3% (inactive) | 170 | -0.434 | 1.46 | 1.25 | -9.66% (inactive) | -0.412 (inactive) | -0.000132 (inactive) | 0.00684 (inactive) | inactive | -6.13% (inactive) |
| N#Cc1c(N)nc(SCc2ccccn2)c(C#N)c1-c1cccs1 | 526 | -6.5% (inactive) | -189% (inactive) | 176 | 0.739 | 1.34 | -0.969 | 4.25% (inactive) | -0.289 (inactive) | 1.5e-05 (inactive) | 0.00485 (inactive) | inactive | 1.02% (inactive) |
| COc1cc2c(C(=O)N3CCN(c4ccccc4)CC3)c(C)oc2cc1Br | 539 | -0.9% (inactive) | -65.1% (inactive) | 139 | 1.72 | -0.592 | -0.944 | 10.5% (inactive) | -0.532 (inactive) | -2.7e-05 (inactive) | 0.00643 (inactive) | inactive | 1.23% (inactive) |
| CN(C)c1oc(-c2cccs2)nc1C#N | 443 | -7.1% (inactive) | -173% (inactive) | 157 | 1.44 | 1.03 | -0.732 | 6.04% (inactive) | -0.052 (inactive) | -1.6e-06 (inactive) | 0.00583 (inactive) | inactive | 4.07% (inactive) |
| Cc1ccc(/C=c2\sc3n(c2=O)CN(c2ccc(Br)cc2)CN=3)o1 | 367 | -0.5% (inactive) | -127% (inactive) | 137 | 1.52 | -1.23 | -1.08 | 22.7% (inactive) | -0.389 (inactive) | -1.9e-05 (inactive) | 0.00432 (inactive) | inactive | -6.84% (inactive) |
| Cc1cc(=O)oc2cc(OCCSCCN3CCOCC3)ccc12 | 382 | -4.7% (inactive) | -171% (inactive) | 162 | 1.19 | 0.929 | 0.186 | 15.1% (inactive) | -0.358 (inactive) | -6.2e-05 (inactive) | 0.00648 (inactive) | inactive | -5.19% (inactive) |
| CCOC(=O)c1cnc(SC2CC(=O)N(c3cccc(OC)c3)C2=O)nc1N (stereo unspecified) | 591 | -4.7% (inactive) | -23.7% (inactive) | 155 | 0.0661 | -0.104 | -0.161 | -8.76% (inactive) | -0.317 (inactive) | -9.7e-06 (inactive) | 0.00504 (inactive) | inactive | -8.83% (inactive) |
| Cc1c(/C(O)=C2\C(=O)C(=O)N(CCN(C)C)C2c2cccnc2)cnn1-c1ccccc1 (stereo unspecified) | 512 | -1.7% (inactive) | -140% (inactive) | 139 | 1.11 | -1.54 | 0.165 | -8.76% (inactive) | -0.564 (inactive) | -7.1e-05 (inactive) | 0.00465 (inactive) | inactive | -1.73% (inactive) |
| CCOC(=O)c1nc2nc(C)c(Cl)c(=O)n2[nH]1 | 529 | 3.9% (inactive) | -83.9% (inactive) | 153 | 0.438 | -0.565 | -0.252 | 14% (inactive) | -0.497 (inactive) | -4.1e-05 (inactive) | 0.00501 (inactive) | inactive | 0.754% (inactive) |
| Cc1cccc(C)c1OCC(O)CNS(=O)(=O)c1ccccc1C(=O)N1CCCCC1 (stereo unspecified) | 512 | 5.4% (inactive) | -148% (inactive) | 171 | -0.797 | 2.33 | 0.877 | -3.95% (inactive) | -0.36 (inactive) | -7e-05 (inactive) | 0.00455 (inactive) | inactive | -6.87% (inactive) |
| COc1cccc(-c2nnc3sc(-c4cccs4)nn23)c1 | 595 | -9.3% (inactive) | -23% (inactive) | 158 | -0.757 | 0.596 | -0.177 | -11.5% (inactive) | -0.406 (inactive) | -0.000146 (inactive) | 0.00547 (inactive) | inactive | 67.3% (active) |
| O=C1c2ccccc2S(=O)(=O)N1CC(O)COc1ccc(Cl)cc1 (stereo unspecified) | 354 | -14.1% (inactive) | -291% (inactive) | 97 | 0.633 | 0.437 | -1.99 | 1.75% (inactive) | -0.439 (inactive) | -8.9e-06 (inactive) | 0.00476 (inactive) | inactive | 1.18% (inactive) |
| CCCCn1c2nc3ccccc3nc2c2c(=O)n(CC(C)C)cnc21 | 391 | 2.5% (inactive) | 21.4% (inactive) | 141 | 0.699 | 0.544 | -0.343 | 17.4% (inactive) | -0.436 (inactive) | -9.3e-05 (inactive) | 0.00687 (inactive) | inactive | 33.2% (inactive) |
| Cc1nc2c(c(=O)n1CC1CCCO1)c1nc3ccccc3nc1n2Cc1ccc2c(c1)OCO2 (stereo unspecified) | 281 | -7.1% (inactive) | -128% (inactive) | 80.3 | 2.15 | -0.362 | -1.56 | -0.584% (inactive) | -0.42 (inactive) | -0.000106 (inactive) | 0.00645 (inactive) | inactive | 9.64% (inactive) |
| C/C(=N\O)C1(C)N(O)C(C)(C)C(c2ccco2)=[N+]1[O-] (stereo unspecified) | 428 | -2.8% (inactive) | -112% (inactive) | 131 | 0.73 | -1.17 | -0.0605 | 13.2% (inactive) | -0.486 (inactive) | -3.2e-05 (inactive) | 0.00518 (inactive) | inactive | 14.5% (inactive) |
| Cc1cc(=O)oc(C)c1C(=O)N1CCN(C)CC1 | 367 | -10.4% (inactive) | -117% (inactive) | 167 | -1.15 | 0.212 | 0.815 | -8.59% (inactive) | -0.463 (inactive) | -0.000105 (inactive) | 0.00444 (inactive) | inactive | 5.44% (inactive) |
| Cc1ccc(S(=O)(=O)N2CCN(c3nc(C)c4c(c3C#N)CC(C)(C)OC4)CC2)cc1 | 645 | -13.9% (inactive) | 9.7% (inactive) | 182 | 1 | -1.7 | 0.0451 | 22.7% (inactive) | -0.471 (inactive) | -0.000183 (inactive) | 0.0077 (inactive) | inactive | 110% (active) |
| Cc1c(NS(=O)(=O)c2cccc3nsnc23)c(=O)n(-c2ccccc2)n1C | 549 | -1.1% (inactive) | -51.8% (inactive) | 154 | 0.537 | 0.599 | -0.221 | -6.06% (inactive) | -0.499 (inactive) | -3.8e-05 (inactive) | 0.00709 (inactive) | inactive | -6.26% (inactive) |
| Cc1ccc(C2C(C(=O)c3cc4ccccc4o3)=C(O)C(=O)N2CCN(C)C)o1 (stereo unspecified) | 352 | -3% (inactive) | 23.2% (inactive) | 101 | -1.49 | 2.05 | -0.073 | -6.48% (inactive) | -0.443 (inactive) | -2.4e-05 (inactive) | 0.00982 (inactive) | inactive | -11.1% (inactive) |
| CC1(C)Cc2c(sc3ncn4nnnc4c23)CO1 | 685 | -0.9% (inactive) | -182% (inactive) | 180 | 1.78 | -1.07 | 0.925 | 13.2% (inactive) | -0.522 (inactive) | -3.9e-05 (inactive) | 0.00539 (inactive) | inactive | 9.27% (inactive) |
| Cc1ccc(N2C(=O)[C@@H]3[C@H](C2=O)C2CCCN2[C@@H]3C(=O)c2ccccc2)cc1 (stereo partly specified) | 329 | -6.6% (inactive) | -25.8% (inactive) | 146 | 1.29 | -0.857 | 1.07 | -8.59% (inactive) | -0.42 (inactive) | -0.000146 (inactive) | 0.00854 (inactive) | inactive | 0.279% (inactive) |
| COC(=O)Cn1cc(C(=O)OC)cc(Br)c1=O | 507 | -0.8% (inactive) | -135% (inactive) | 136 | 0.966 | 0.177 | 0.211 | -8.76% (inactive) | -0.539 (inactive) | -3.3e-05 (inactive) | 0.00509 (inactive) | inactive | -6.78% (inactive) |
| COc1ccc(C2=Nn3c(nnc3-c3ccccn3)SC2)cc1OC | 593 | -10% (inactive) | 60% (inactive) | 100 | 1.34 | 0.0492 | -0.154 | -16.8% (inactive) | -0.476 (inactive) | -0.000137 (inactive) | 0.00709 (inactive) | inactive | 9.28% (inactive) |
| COC(=O)c1ccc(OC(=O)c2ccc(OC)c(OC)c2)c(OC)c1 | 601 | -0.3% (inactive) | 2.2% (inactive) | 142 | 0.251 | -0.0242 | -0.151 | 11.4% (inactive) | -0.491 (inactive) | -0.000121 (inactive) | 0.00612 (inactive) | inactive | 1.14% (inactive) |
